pKi: −log10 of the molar value.
Tests used:
[1] = molecular target: 5-hydroxytryptamine receptor 2A (Homo sapiens, UniProt P28223); test: Compound was tested for the displacement of [125I]-DOI from clone human 5-hydroxytryptamine 2A receptor
Summary of the method: (§1)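 Membranes from AV12 hamster fibroblasts stably expressing human 5-HT2A or 5-HT2C. [125I]DOI was about 0.07–0.15 nM final. Buffer was 50 mM Tris-HCl pH 7.4 with 10 μM pargyline, 9.75 mM MgCl2, 0.5 mM Na2-EDTA and 0.1% Na ascorbate. Incubation was 30 min at 37 °C with about 40 μg protein (2A) or 30 μg (2C). Nonspecific binding used 1 μM ketanserin (2A) or 10 μM mianserin (2C). Read by gamma counting; sigmoid nonlinear regression.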

[2] = molecular target: T1, 5-hydroxytryptamine receptor 2C (Homo sapiens, UniProt P28335); test: Compound was tested for the displacement of [125I]DOI from cloned human 5-hydroxytryptamine 2C receptor; summary of the method: as §1
T1 sequence (P28335 whole entry): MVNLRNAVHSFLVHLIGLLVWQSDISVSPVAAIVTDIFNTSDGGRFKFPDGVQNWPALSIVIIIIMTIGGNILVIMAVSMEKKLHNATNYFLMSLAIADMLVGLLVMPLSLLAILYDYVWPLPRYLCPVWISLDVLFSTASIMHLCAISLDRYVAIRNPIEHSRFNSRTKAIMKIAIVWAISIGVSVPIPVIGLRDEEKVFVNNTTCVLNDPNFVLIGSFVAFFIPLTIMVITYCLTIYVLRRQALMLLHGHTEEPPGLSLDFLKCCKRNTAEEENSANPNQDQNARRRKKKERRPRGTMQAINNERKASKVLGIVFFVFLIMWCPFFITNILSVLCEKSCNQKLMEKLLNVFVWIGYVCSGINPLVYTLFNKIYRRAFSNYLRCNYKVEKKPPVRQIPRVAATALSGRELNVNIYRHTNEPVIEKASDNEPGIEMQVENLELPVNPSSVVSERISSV

Rattus norvegicus [3] = test: Percentage of animals failing to emit 50 lever presses within 15 min in DOI trained rats at a compound dose of 16 mg/kg; assay type: functional
Summary of the method: (§2)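 Male Sprague–Dawley rats (200–220 g) in a two-lever, FR50 food-reinforced task. Rats were trained to discriminate saline from LSD tartrate (0.08 mg/kg), DOI HCl (0.4 mg/kg) or LY293284 (0.025 mg/kg) in 15-min sessions. %SDL is the share of rats making over 80% of presses on the drug lever. %D is the share failing to make 50 presses within 15 min. ED50 by Litchfield–Wilcoxon log-probit.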

Rattus norvegicus [4] = test: Percentage of animals failing to emit 50 lever presses within 15 min in DOI trained rats at a compound dose of 2 mg/kg; assay type: functional; summary of the method: as §2
Rattus norvegicus [5] = test: Percentage of animals failing to emit 50 lever presses within 15 min in DOI trained rats at a compound dose of 4 mg/kg; assay type: functional; summary of the method: as §2
Rattus norvegicus [6] = test: Percentage of animals failing to emit 50 lever presses within 15 min in DOI trained rats at a compound dose of 8 mg/kg; assay type: functional; summary of the method: as §2
Rattus norvegicus [7] = test: Percentage of animals failing to emit 50 lever presses within 15 min in LSD trained rats at a compound dose of 0.5 mg/kg; assay type: functional; summary of the method: as §2
Rattus norvegicus [8] = test: Percentage of animals failing to emit 50 lever presses within 15 min in LSD trained rats at a compound dose of 1.0 mg/kg; assay type: functional; summary of the method: as §2
Rattus norvegicus [9] = test: Percentage of animals failing to emit 50 lever presses within 15 min in LSD trained rats at a compound dose of 16 mg/kg; assay type: functional; summary of the method: as §2
Rattus norvegicus [10] = test: Percentage of animals failing to emit 50 lever presses within 15 min in LSD trained rats at a compound dose of 2.0 mg/kg; assay type: functional; summary of the method: as §2
Rattus norvegicus [11] = test: Percentage of animals failing to emit 50 lever presses within 15 min in LSD trained rats at a compound dose of 4.0 mg/kg; assay type: functional
Summary of the method: (§3)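 Two-lever drug discrimination in male Sprague–Dawley rats (200–220 g at start), trained against saline on LSD tartrate (0.08 mg/kg), DOI HCl (0.4 mg/kg) or LY293284 (0.025 mg/kg). FR50 food-pellet reinforcement, levers counterbalanced, 15-min sessions at 22–24 °C. %D is the share of tested rats not completing 50 lever presses within 15 min.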

Rattus norvegicus [12] = test: Percentage of animals failing to emit 50 lever presses within 15 min in LSD trained rats at a compound dose of 8.0 mg/kg; assay type: functional; summary of the method: as §3
Rattus norvegicus [13] = test: Percentage of animals failing to emit 50 lever presses within 15 min in […] trained rats at a compound dose of 2 mg/kg; assay type: functional; summary of the method: as §3
Rattus norvegicus [14] = test: Percentage of animals failing to emit 50 lever presses within 15 min in […] trained rats at a compound dose of 4 mg/kg; assay type: functional; summary of the method: as §3
Rattus norvegicus [15] = test: Percentage of animals emitting >80% of lever presses in DOI trained rats at a compound dose of 25.3 uM/Kg; assay type: functional; summary of the method: as §2
Rattus norvegicus [16] = test: Percentage of animals emitting >80% of lever presses in DOI trained rats at a compound dose of 50.6 uM/Kg; assay type: functional; summary of the method: as §2
Rattus norvegicus [17] = test: Percentage of animals emitting >80% of lever presses in DOI trained rats at a compound dose of 6.32 uM/Kg; assay type: functional; summary of the method: as §2
Rattus norvegicus [18] = test: Percentage of animals emitting >80% of lever presses in LSD trained rats at a compound dose of 1.58 uM/Kg; assay type: functional; summary of the method: as §2
Rattus norvegicus [19] = test: Percentage of animals emitting >80% of lever presses in LSD trained rats at a compound dose of 25.3 uM/Kg; assay type: functional; summary of the method: as §2
Rattus norvegicus [20] = test: Percentage of animals emitting >80% of lever presses in LSD trained rats at a compound dose of 3.16 uM/Kg; assay type: functional; summary of the method: as §2
Rattus norvegicus [21] = test: Percentage of animals emitting >80% of lever presses in LSD trained rats at a compound dose of 50.6 uM/Kg; assay type: functional; summary of the method: as §2
Rattus norvegicus [22] = test: Percentage of animals emitting >80% of lever presses in LSD trained rats at a compound dose of 6.32 uM/Kg; assay type: functional; summary of the method: as §2
Rattus norvegicus [23] = test: Percentage of animals emitting >80% of lever presses in […] trained rats at a compound dose of 12.6 uM/Kg; assay type: functional; summary of the method: as §2
Rattus norvegicus [24] = test: Percentage of animals emitting >80% of lever presses in […] trained rats at a compound dose of 25.3 uM/Kg; assay type: functional; summary of the method: as §2
Rattus norvegicus [25] = test: Percentage of animals emitting >80% of lever presses in […] trained rats at a compound dose of 50.6 uM/Kg; assay type: functional; summary of the method: as §2
Rattus norvegicus [26] = test: Percentage of animals emitting >80% of lever presses in […] trained rats at a compound dose of 6.32 uM/Kg; assay type: functional; summary of the method: as §2
Rattus norvegicus [27] = test: Percentage of animals emitting >80% of lever presses in LSD trained rats at a compound dose of 12.6 uM/Kg; assay type: functional; summary of the method: as §2
Rattus norvegicus [28] = test: Percentage of animals failing to emit 50 lever presses within 15 min in […] trained rats at a compound dose of 8 mg/kg; assay type: functional; summary of the method: as §3

Chain of 5-hydroxytryptamine receptor 2A (P28223 whole entry): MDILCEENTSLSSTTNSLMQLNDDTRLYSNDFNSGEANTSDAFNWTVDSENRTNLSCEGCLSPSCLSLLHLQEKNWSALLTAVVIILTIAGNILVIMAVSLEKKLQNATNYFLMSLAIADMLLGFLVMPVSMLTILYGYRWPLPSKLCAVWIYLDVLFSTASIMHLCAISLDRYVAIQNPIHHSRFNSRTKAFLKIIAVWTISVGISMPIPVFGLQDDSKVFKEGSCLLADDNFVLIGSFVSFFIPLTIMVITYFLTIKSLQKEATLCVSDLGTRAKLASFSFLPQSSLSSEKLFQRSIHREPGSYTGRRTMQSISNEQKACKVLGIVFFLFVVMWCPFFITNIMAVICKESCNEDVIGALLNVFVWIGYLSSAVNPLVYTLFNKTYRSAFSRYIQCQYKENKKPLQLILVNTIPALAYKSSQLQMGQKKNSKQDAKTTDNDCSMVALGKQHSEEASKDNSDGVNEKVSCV

CN(C)CCc1c[nH]c2sccc12 showed a pKi [1] of 6.97, a pKi [2] of 6.99 and a D (Rattus norvegicus [3]) of 50%. For the same compound, the D (Rattus norvegicus [4]) was 0%, the D (Rattus norvegicus [5]) was 0% and the D (Rattus norvegicus [6]) was 12.5%. It also gave a D (Rattus norvegicus [7]) of 22%, a D (Rattus norvegicus [8]) of 0% and a D (Rattus norvegicus [9]) of 50%. For the same compound, the D (Rattus norvegicus [10]) was 0%, the D (Rattus norvegicus [11]) was 0% and the D (Rattus norvegicus [12]) was 0%. For the same compound, the D (Rattus norvegicus [13]) was 0%, the D (Rattus norvegicus [14]) was 0% and the SDL (Rattus norvegicus [15]) was 0%. For the same compound, the SDL (Rattus norvegicus [16]) was 0%, the SDL (Rattus norvegicus [17]) was 0% and the SDL (Rattus norvegicus [18]) was 14%. The SDL (Rattus norvegicus [19]) was 9%, the SDL (Rattus norvegicus [20]) was 7.7% and the SDL (Rattus norvegicus [21]) was 16.7%. The SDL (Rattus norvegicus [22]) was 9%, the SDL (Rattus norvegicus [23]) was 67% and the SDL (Rattus norvegicus [24]) was 58%. The SDL (Rattus norvegicus [25]) was 83%, the SDL (Rattus norvegicus [26]) was 10% and the SDL (Rattus norvegicus [27]) was 16.7%. It also gave a D (Rattus norvegicus [28]) of 0%.
